Converted amounts (≈) assume the structure as drawn. Where only a bound is given, the exact number is not on record here.

Holding throughout (format): functional
The subject of experiment [1] is Aspergillus fumigatus. Nature of the experiment: Antifungal activity against Aspergillus fumigatus NCIM 902 by serial plate dilution method.
The subject of experiment [2] is Staphylococcus aureus. Put plainly: Antibacterial activity against Staphylococcus aureus ATCC 25923 after 16 to 18 hrs by serial plate dilution method. Summed up: (§1)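 Drug serially diluted in Mueller–Hinton broth in tubes, adjusted to pH 5.0 with phosphate buffer. Inoculated with standardized bacterial suspension and incubated 16–18 h at 37 °C. MIC taken as lowest concentration with no visible growth.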

In experiment [3] the test system is Aspergillus flavus. Nature of the experiment: Antifungal activity against Aspergillus flavus NCIM 524 by serial plate dilution method.
In experiment [4] the test system is Aspergillus flavus. Nature of the experiment: Antifungal activity against Aspergillus flavus NCIM 524 at MIC after 3 to 4 days by agar well diffusion method. Summed up:
(§2)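 Sabouraud agar (peptone, D-glucose, agar; pH 5.7) seeded with spore suspension made by transferring a loopful of fungus to 3 mL normal saline. Excess decanted, plates dried 1 h at 37 °C. Compounds in DMSO at MIC added to punched wells; DMSO control. Triplicate plates kept 3–4 days at 37 °C.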

In experiment [5] the test system is Trichophyton mentagrophytes. Nature of the experiment: Antifungal activity against recultured Trichophyton mentagrophytes at MIC after 3 to 4 days by agar well diffusion method. Summed up:
as §2
For orientation: Agar diffusion results depend on both activity and mobility in agar.

In experiment [6] the test system is Klebsiella pneumoniae. Put plainly: Antibacterial activity against recultured Klebsiella pneumoniae at MIC after 3 to 4 days by agar well diffusion method.
Experiment [7] has as its system Talaromyces marneffei. Put plainly: Antifungal activity against recultured Penicillium marneffei by serial plate dilution method.
The test system of experiment [8] is Trichophyton mentagrophytes. Put plainly: Antifungal activity against recultured Trichophyton mentagrophytes by serial plate dilution method.
For experiment [9], the system named is Escherichia coli. Nature of the experiment: Antibacterial activity against Escherichia coli ATCC 25922 at MIC after 3 to 4 days by agar well diffusion method.
The test system of experiment [10] is Staphylococcus aureus. Nature of the experiment: Antibacterial activity against Staphylococcus aureus ATCC 25923 at MIC after 3 to 4 days by agar well diffusion method.
Experiment [11] has as its system Talaromyces marneffei. Put plainly: Antifungal activity against recultured Penicillium marneffei at MIC after 3 to 4 days by agar well diffusion method. Summed up: as §2
The subject of experiment [12] is Pseudomonas aeruginosa. Nature of the experiment: Antibacterial activity against Pseudomonas aeruginosa ATCC 27853 at MIC after 3 to 4 days by agar well diffusion method.
Experiment [13] relates to Klebsiella pneumoniae. Put plainly: Antibacterial activity against recultured Klebsiella pneumoniae after 16 to 18 hrs by serial plate dilution method. The procedure, abridged:
as §1

For experiment [14], the system named is Escherichia coli. Nature of the experiment: Antibacterial activity against Escherichia coli ATCC 25922 after 16 to 18 hrs by serial plate dilution method. Summed up: as §1
The test system of experiment [15] is Aspergillus fumigatus. Nature of the experiment: Antifungal activity against Aspergillus fumigatus NCIM 902 at MIC after 3 to 4 days by agar well diffusion method. Summed up: as §2
The test system of experiment [16] is Pseudomonas aeruginosa. Put plainly: Antibacterial activity against Pseudomonas aeruginosa ATCC 27853 after 16 to 18 hrs by serial plate dilution method. The procedure, abridged:
as §1

As a reminder, the MIC is the least concentration at which growth counts as inhibited. High values mean a need for much substance, low ones inhibition by little substance. For the molecule `COCCn1c(S)nnc1-c1cnc2c(C(F)(F)F)cccc2c1NC1CC1`, the MIC in experiment [1], in experiment [2], in experiment [3], in experiment [7], in experiment [8] and in [13] was 6.25 µg/mL (≈ 15.3 µM) throughout. Moreover, the MIC in experiment [14] and in experiment [16] was 6.25 µg/mL (≈ 15.3 µM) each time. Also, the “inhibition zone (IZ)” value in [4] worked out at 16 mm; in experiment [5] it was 20 mm; in experiment [6], 16 mm; in [9] it was 20 mm; in experiment [10] it was 16 mm; in [11] it was 16 mm. Also, the “inhibition zone (IZ)” value in experiment [12] and in experiment [15] was 16 mm throughout.
On to `COCCn1c(S)nnc1-c1cnc2c(C(F)(F)F)cccc2c1N1CCN(C2CCCCC2)CC1`, for which the MIC in experiment [1] came out at 50 µg/mL (≈ 96 µM); in experiment [2], 50 µg/mL (≈ 96 µM); in [3], 50 µg/mL (≈ 96 µM); in [7] it was 50 µg/mL (≈ 96 µM); in [8], 6.25 µg/mL (≈ 12 µM); in [13], 50 µg/mL (≈ 96 µM). The values for the MIC in experiment [14] and in experiment [16] were 6.25 µg/mL (≈ 12 µM) and 50 µg/mL (≈ 96 µM), respectively. In addition, the “inhibition zone (IZ)” value in experiment [4] is <10 mm; in experiment [5] it was 20 mm; in experiment [6], <10 mm; in experiment [9], 20 mm; in experiment [10] it was <10 mm; in [11], <10 mm. Moreover, the “inhibition zone (IZ)” value in experiment [12] and in experiment [15] was <10 mm in each case.
On to `FC(F)(F)c1cccc2c(NC3CC3)c(-c3nnc(S)n3Cc3ccccc3)cnc12`, for which the MIC in experiment [1], in experiment [2], in experiment [3], in experiment [7], in experiment [8] and in [13] was 6.25 µg/mL (≈ 14.2 µM) throughout. The MIC in experiment [14] and in experiment [16] was 6.25 µg/mL (≈ 14.2 µM) in each case. In addition, the “inhibition zone (IZ)” value in experiment [4] is recorded as 16 mm; in experiment [5], 20 mm; in [6], 16 mm; in [9] it was 20 mm; in experiment [10] it was 16 mm; in experiment [11], 16 mm. Also, the “inhibition zone (IZ)” value in experiment [12] and in [15] was 16 mm throughout.
With `CCN1CCN(c2c(-c3nnc(S)n3CCOC)cnc3c(C(F)(F)F)cccc23)CC1`, the MIC in experiment [1] is 50 µg/mL (≈ 107 µM); in [2], 50 µg/mL (≈ 107 µM); in experiment [3], 50 µg/mL (≈ 107 µM); in experiment [7], 50 µg/mL (≈ 107 µM); in experiment [8] it was 6.25 µg/mL (≈ 13.4 µM); in experiment [13], 50 µg/mL (≈ 107 µM). In addition, the MIC amounted to 6.25 µg/mL (≈ 13.4 µM) in [14] and 50 µg/mL (≈ 107 µM) in experiment [16]. Further, the “inhibition zone (IZ)” value is given as <10 mm in [4]; 20 mm in experiment [5]; <10 mm in experiment [6]; 20 mm in experiment [9]; <10 mm in experiment [10]; <10 mm in experiment [11]. Further, the “inhibition zone (IZ)” value in experiment [12] and in experiment [15] was <10 mm throughout.
For `FC(F)(F)c1cccc2c(N3CCN(C4CCCCC4)CC3)c(-c3nnc(S)n3-c3ccccc3)cnc12`, the MIC in experiment [1], in experiment [2], in [3], in experiment [7], in experiment [8] and in [13] was 50 µg/mL (≈ 92.8 µM) in each case. In addition, the results for the MIC in experiment [14] and in experiment [16] were 6.25 µg/mL (≈ 11.6 µM) and 50 µg/mL (≈ 92.8 µM), respectively. The “inhibition zone (IZ)” value in experiment [4] is on record as <10 mm; in experiment [5] it was <10 mm; in experiment [6], <10 mm; in experiment [9], 20 mm; in experiment [10], <10 mm; in experiment [11], <10 mm. Also, the “inhibition zone (IZ)” value in [12] and in experiment [15] was <10 mm throughout.
Turning to `FC(F)(F)c1cccc2c(N3CCN(C4CCCCC4)CC3)c(-c3nnc(S)n3Cc3ccccc3)cnc12`, the MIC in experiment [1] was 50 µg/mL (≈ 90.5 µM); in [2], 6.25 µg/mL (≈ 11.3 µM); in experiment [3] it was 50 µg/mL (≈ 90.5 µM); in experiment [7] it was 50 µg/mL (≈ 90.5 µM); in experiment [8], 50 µg/mL (≈ 90.5 µM); in experiment [13] it was 50 µg/mL (≈ 90.5 µM). The MIC in [14] and in experiment [16] was 50 µg/mL (≈ 90.5 µM) each time. Moreover, the “inhibition zone (IZ)” value in experiment [4] is <10 mm; in experiment [5], <10 mm; in experiment [6], <10 mm; in experiment [9] it was <10 mm; in [10], 16 mm; in experiment [11] it was <10 mm. Also, the “inhibition zone (IZ)” value in experiment [12] and in experiment [15] was <10 mm each time.
For the molecule `COCCn1c(S)nnc1-c1cnc2c(C(F)(F)F)cccc2c1N1CCC(CCCO)CC1`, the MIC is 50 µg/mL (≈ 101 µM) in experiment [1]; 6.25 µg/mL (≈ 12.6 µM) in [2]; 50 µg/mL (≈ 101 µM) in experiment [3]; 50 µg/mL (≈ 101 µM) in experiment [7]; 50 µg/mL (≈ 101 µM) in experiment [8]; 50 µg/mL (≈ 101 µM) in experiment [13]. In addition, the values for the MIC in experiment [14] and in [16] were 6.25 µg/mL (≈ 12.6 µM) and 50 µg/mL (≈ 101 µM), respectively. In addition, the “inhibition zone (IZ)” value is given as <10 mm in experiment [4]; <10 mm in experiment [5]; <10 mm in experiment [6]; 20 mm in [9]; 16 mm in experiment [10]; <10 mm in experiment [11]. The “inhibition zone (IZ)” value in experiment [12] and in experiment [15] was <10 mm in each case.
As to `COCCn1c(S)nnc1-c1cnc2c(C(F)(F)F)cccc2c1N1CC(C)OC(C)C1` (centres undefined), the MIC in experiment [1], in experiment [2], in [3], in experiment [7], in experiment [8] and in [13] was 6.25 µg/mL (≈ 13.4 µM) throughout. Also, the MIC in experiment [14] and in experiment [16] was 6.25 µg/mL (≈ 13.4 µM) each time. The “inhibition zone (IZ)” value worked out at 16 mm in experiment [4]; 20 mm in [5]; 16 mm in experiment [6]; 20 mm in experiment [9]; 16 mm in experiment [10]; 16 mm in [11]. Besides, the “inhibition zone (IZ)” value in experiment [12] and in experiment [15] was 16 mm in each case.
For `COCCn1c(S)nnc1-c1cnc2c(C(F)(F)F)cccc2c1NC1CCCCC1`, the MIC in [1], in [2], in experiment [3], in experiment [7], in experiment [8] and in experiment [13] was 6.25 µg/mL (≈ 13.8 µM) in each case. Moreover, the MIC in [14] and in experiment [16] was 6.25 µg/mL (≈ 13.8 µM) in each case. In addition, the “inhibition zone (IZ)” value in experiment [4] stood at 16 mm; in [5], 20 mm; in [6], 16 mm; in [9] it was 20 mm; in [10], 16 mm; in experiment [11], 16 mm. Besides, the “inhibition zone (IZ)” value in experiment [12] and in experiment [15] was 16 mm in each case.
